Assay outcomes: PubChem, The Scripps Research Institute Molecular Screening Center
Hits are enriched below; roughly 2.3% of the tested compounds scored in any of these assays.
ADAM10 inh: human ADAM10 inhibitors, primary screen, biochemical, QFRET, HTS; inhibition, % at 7 µM; Disintegrin and metalloproteinase domain-containing protein 10 (Homo sapiens), O14672; recombinant ADAM10, EDANS/DABCYL FRET peptide cleavage, 3 h; 370,000 compounds, 0.62% hits;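 active means inhibition above a per-campaign cutoff equal to the mean of compounds falling between control-based bounds plus 3 SD, cut at about 20% in these data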
PLCg1 inh: PLC-gamma1 enzyme inhibitors, primary screen, biochemical, fluorescence, purified enzyme; 370,000 compounds, 0.84% hits; inhibition, % at 12.2 µM; fluorogenic substrate; 1-phosphatidylinositol 4,5-bisphosphate phosphodiesterase gamma-1 (Homo sapiens), P19174
Tn7 DDE FP: inhibitors of Tn7 peptide binding to fibrin DD(E), primary screen, biochemical, fluorescence polarization, human fibrin, Tn7 probe. Fibrinogen beta chain (Homo sapiens), P02675. FP displacement of FITC-Tn7 peptide from fibrin DD(E); 0% = median of compound wells per plate. inhibition, % at 8.3 µM. 370,000 compounds, 0.13% hits;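 active means inhibition above the mean of compounds falling within the control limits plus 3 SD of them, cut at about 14% in these data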
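Test system: human clot-derived fibrin DD(E) complex / Quantity: 2 µM final DD(E) protein / Incubation: 10 min plus 3 h, room temperature / Measured by: fluorescence polarization / Benchmarks: high control of 10 µM Aha-Tn7 peptide / Replicates: singlicate testing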
Tn6 DDE FP: inhibitors of Tn6 peptide binding to fibrin DD(E), primary screen, biochemical, fluorescence polarization, human fibrin, Tn6 probe. Fibrinogen beta chain (Homo sapiens), P02675. Fibrin DD(E) TRITC-Tn6 fluorescence polarization displacement. inhibition, % at 8.3 µM. 370,000 compounds, 0.21% hits;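 active means inhibition above a per-campaign cutoff: mean of compounds within control limits plus 3 SD, cut at about 15% in these data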
PLC-beta3 inh: human PLC-beta3 inhibitors, primary screen, biochemical, fluorescence; 370,000 compounds, 0.18% hits; Purified PLC-beta3, fluorogenic substrate; 1-phosphatidylinositol 4,5-bisphosphate phosphodiesterase beta-3 (Homo sapiens), Q01970; inhibition, % at 12.2 µM; in the data active means inhibition above about 11%
ADAM17 inh: ADAM17 inhibitors, primary screen, biochemical, QFRET | Disintegrin and metalloproteinase domain-containing protein 17 (Homo sapiens), P78536 | inhibition, % at 6.95 µM | 370,000 compounds, 0.83% hits | AID 720648, 2013 | recombinant ADAM17, EDANS/DABCYL FRET peptide cleavage;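 active means inhibition above the mean of compounds lying between control limits plus 3 SD, set per campaign, cut at about 8.5% in these data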
Target sequence (P78536 215-824 limits assumed): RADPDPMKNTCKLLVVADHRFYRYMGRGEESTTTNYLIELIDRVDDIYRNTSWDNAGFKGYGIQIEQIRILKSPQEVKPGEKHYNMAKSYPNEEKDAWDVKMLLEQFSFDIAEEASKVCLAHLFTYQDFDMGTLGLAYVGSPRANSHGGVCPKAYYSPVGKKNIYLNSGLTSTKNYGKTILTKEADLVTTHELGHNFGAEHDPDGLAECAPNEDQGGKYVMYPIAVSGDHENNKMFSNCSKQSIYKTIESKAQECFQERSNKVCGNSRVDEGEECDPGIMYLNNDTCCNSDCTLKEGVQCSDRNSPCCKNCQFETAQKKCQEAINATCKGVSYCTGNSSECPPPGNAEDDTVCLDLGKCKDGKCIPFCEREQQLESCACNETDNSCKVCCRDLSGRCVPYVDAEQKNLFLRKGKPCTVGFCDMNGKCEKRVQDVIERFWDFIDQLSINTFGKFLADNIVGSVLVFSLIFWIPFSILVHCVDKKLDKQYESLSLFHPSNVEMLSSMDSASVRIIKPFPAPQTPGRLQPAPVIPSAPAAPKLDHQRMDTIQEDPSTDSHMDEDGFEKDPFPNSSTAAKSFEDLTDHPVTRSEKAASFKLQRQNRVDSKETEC
PLCgamma1 ctr: PLC-gamma1 enzyme inhibitors, counter-screen for PLC-beta3 inhibitor project, biochemical, fluorescence | shares compounds with PLCg1 inh | purified PLC-gamma1, fluorogenic substrate | inhibition, % at 12.3 µM | 3,300 compounds, 3.1% hits
PLCb3 confirm: PLC-beta3 inhibitor confirmation, biochemical, fluorescence, purified enzyme | fluorogenic substrate fluorescence | shares compounds with PLCg1 inh | inhibition, % at 12.3 µM | 3,300 compounds, 1% hits; in the data active means inhibition above about 11%
A number is an active result; – = inactive; · = no result given. Unless noted, no stated cut-off is given here; in the data, active means inhibition above about 9.5%; inactive means the rest.

SMILES	ADAM10 inh	PLCg1 inh	Tn7 DDE FP	Tn6 DDE FP	PLC-beta3 inh	ADAM17 inh	PLCgamma1 ctr	PLCb3 confirm
CCOc1ccc(C(=O)NC(=S)Nc2ccccc2N2CCOCC2)cc1Br	–	9.9	–	–	–	–	–	–
COc1ccc(CN(CC#Cc2ccccc2)Cc2ccccc2)c(OC)c1	–	–	–	–	–	–	·	·
CN(C)c1cccc(-c2cnc(N3CCC(C(N)=O)CC3)nc2)c1	–	–	–	–	–	–	·	·
COc1ccc(NC(=O)c2cc(-c3cc(F)ccc3OCC3CCCO3)n[nH]2)cc1OC (centres undefined)	–	12.1	–	–	–	–	–	–
O=C(O)CN1C(=O)C2C3CCC(C3)C2C1=O (centres undefined)	–	14	–	–	–	–	–	–
Cc1ccccc1CSc1n[nH]c(NS(=O)(=O)c2ccccc2)n1	–	10.4	–	–	–	–	–	–
C#CCOc1ccc(Br)cc1C(c1c(C)[nH][nH]c1=O)c1c(C)[nH][nH]c1=O	–	62	–	–	–	–	–	–
Cc1ccc(S(=O)(=O)N/N=C/c2c(F)cccc2Cl)cc1	–	11.0	–	–	–	–	–	–
CC(CCN1CCC(C(O)(c2ccccc2)c2ccccc2)CC1)Oc1ccc(OC(F)(F)F)cc1 (centres undefined)	–	–	–	–	–	–	·	·
COc1cccc(NC(=S)N2CCCC2c2ccc(OC)c(OC)c2)c1 (centres undefined)	–	11	–	–	–	–	–	–
Cc1[nH][nH]c(=O)c1C(c1ccc(-c2ccc(C(=O)O)cc2)o1)c1c(C)[nH][nH]c1=O	–	–	–	–	–	–	·	·
O=[N+]([O-])c1ccc(OCCCN2CCC(C(O)(c3ccccc3)c3ccccc3)CC2)c(Cl)c1	–	–	–	–	–	–	·	·
CCCC[C@H]1C2CC(OC(=O)Nc3ccc(Br)cc3)C(C2)[C@H]2CCCCN21 (some centres undefined)	–	–	–	–	–	–	·	·
C[C@@H]1CN([C@H](C)CO)C(=O)CCCn2nncc2CO[C@H]1CN(C)C(=O)Nc1cccc(Oc2ccccn2)c1	–	9.7	–	–	–	–	–	–
CCS(=O)(=O)Nc1ccc2c(c1)C(=O)N(C)[C@@H]1CC[C@H](CC(=O)OC)O[C@H]1CO2	–	–	–	–	–	–	·	·
CC(C)CCNC(=O)Cn1c(=O)oc2cc(S(=O)(=O)N3CCc4ccccc43)ccc21	–	–	–	–	11.8	–	–	–
O=C(Nc1ccc(N2CCCC2)cc1)c1cc(Cl)ccc1Cl	–	–	–	–	–	–	·	·
O=S1(=O)c2ccc(Br)cc2OC[C@@H](Cc2ccccc2)N1Cc1cn(CC2CCCCC2)nn1	–	10	–	–	–	–	–	–
Cc1oc2c(cc(NS(=O)(=O)c3ccc(C(C)C)cc3)c3ccccc32)c1C(=O)O	–	–	–	–	–	–	·	·
O=C1c2ccccc2-c2ccc(P(=O)(O)O)cc21	–	–	–	–	–	–	·	·
O=C(N/N=C/c1ccccn1)c1ccccc1	–	10.6	–	–	–	–	–	–
COC(=O)[C@H]1C[C@]2(C(/C=C(\C)CCC=C(C)C)S(=O)(=O)c3ccccc3)c3ccccc3N[C@H]2N1 (some centres undefined)	–	–	–	–	–	–	·	·
